{"source": "paper PMC5783483", "about": "(Molecular Medicine Reports, 2017)", "assay_type_in_all_cases": "in vivo, BALB/c/nu nude mice", "conditions_in_all_cases": "Taxol 5 mg/kg injection twice per week", "key": {"[1]": {"system": "MX-1/T xenograft", "assay": "Breast cancer MX-1/T xenograft model", "procedure,_shortened": "(§1)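 Six-week-old female BALB/c/nu nude mice (15–16 g) bearing MX-1 or MX-1/T xenografts, housed at 25°C on a 12-h light/dark cycle. Mice were randomized into four groups of five once mean tumor volume reached 100–250 mm3. Read-outs were relative tumor volume T/C and excised tumor weight, as mean ± SD.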"}, "[2]": {"system": "MCF-7 xenograft", "assay": "Breast cancer MCF-7 xenograft model", "procedure,_shortened": "(§2)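 Six-week-old female BALB/c/nu nude mice (16–22 g) bearing MCF-7 or MCF-7/T xenografts, housed at 25°C on a 12-h light/dark cycle. Mice were randomized into four groups of five at a mean tumor volume of 100–250 mm3. Read-outs were RTV T/C and excised tumor weight, as mean ± SD.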"}, "[3]": {"system": "MCF-7/T xenograft", "assay": "Breast cancer MCF-7/T xenograft model", "procedure,_shortened": "as §2"}, "[4]": {"system": "MX-1 xenograft", "assay": "Breast cancer MX-1 xenograft model", "procedure,_shortened": "as §1"}}, "note": "Marks after values point to notes of the source that are not given here."}
{"smiles": "CC(=O)O[C@H]1C(=O)[C@@]2(C)[C@H]([C@H](OC(=O)c3ccccc3)[C@]3(O)C[C@H](OC(=O)[C@H](O)[C@@H](NC(=O)c4ccccc4)c4ccccc4)C(C)=C1C3(C)C)[C@]1(OC(C)=O)CO[C@@H]1C[C@@H]2O", "note": "[Taxol]", "values": [{"measurement": "Body weight Final", "setting": "[1]; 13 days", "result": "20.4 ± 0.9", "unit": "g"}, {"measurement": "Relative tumor volume Treated/control ratio", "setting": "[1]; 13 days", "result": 95.13, "unit": "%"}, {"measurement": "Relative tumor volume x±SD", "setting": "[1]; 13 days", "result": "22.71±11.09"}, {"measurement": "Tumor volume Final", "setting": "[1]; 13 days", "result": "2,183.1±1,091.0 mm3"}, {"measurement": "Tumor weight x±SD", "setting": "[1]; 13 days", "result": "1.58 ± 0.79", "unit": "g"}, {"measurement": "Body weight Initial", "setting": "[1]; before treatment", "result": "15.6 ± 0.6", "unit": "g"}, {"measurement": "Tumor volume Initial", "setting": "[1]; before treatment", "result": "95.7±17.1", "unit": "mm3"}, {"measurement": "Body weight Final", "setting": "[2]; 33 days", "result": "22.8 ± 2.3", "unit": "g"}, {"measurement": "Relative tumor volume Treated/control ratio", "setting": "[2]; 33 days", "result": 6.75, "unit": "%"}, {"measurement": "Relative tumor volume x±SD", "setting": "[2]; 33 days", "result": "0.34±0.22^a"}, {"measurement": "Tumor volume Final", "setting": "[2]; 33 days", "result": "68.3±32.5^a mm3"}, {"measurement": "Tumor weight Inhibition", "setting": "[2]; 33 days", "result": 96.36, "unit": "%"}, {"measurement": "Tumor weight x±SD", "setting": "[2]; 33 days", "result": "0.04±0.02^a g"}, {"measurement": "Body weight Initial", "setting": "[2]; before treatment", "result": "21.0 ± 1.6", "unit": "g"}, {"measurement": "Tumor volume Initial", "setting": "[2]; before treatment", "result": "227.4±74.6", "unit": "mm3"}, {"measurement": "Body weight Final", "setting": "[3]; 33 days", "result": "17.5 ± 2.1", "unit": "g"}, {"measurement": "Relative tumor volume x±SD", "setting": "[3]; 33 days", "result": "12.59±3.17"}, {"measurement": "Tumor volume Final", "setting": "[3]; 33 days", "result": "1,871.0±981.5 mm3"}, {"measurement": "Tumor weight x±SD", "setting": "[3]; 33 days", "result": "1.36 ± 0.48", "unit": "g"}, {"measurement": "Body weight Initial", "setting": "[3]; before treatment", "result": "16.8 ± 1.9", "unit": "g"}, {"measurement": "Tumor volume Initial", "setting": "[3]; before treatment", "result": "132.5±45.3", "unit": "mm3"}, {"measurement": "Body weight Final", "setting": "[4]; 13 days", "result": "20.8 ± 2.2", "unit": "g"}, {"measurement": "Relative tumor volume Treated/control ratio", "setting": "[4]; 13 days", "result": 55.56, "unit": "%"}, {"measurement": "Relative tumor volume x±SD", "setting": "[4]; 13 days", "result": "12.27±2.33^b"}, {"measurement": "Tumor volume Final", "setting": "[4]; 13 days", "result": "1,714.4±308.2^a mm3"}, {"measurement": "Tumor weight Inhibition", "setting": "[4]; 13 days", "result": 41.56, "unit": "%"}, {"measurement": "Tumor weight x±SD", "setting": "[4]; 13 days", "result": "0.94±0.20^a g"}, {"measurement": "Body weight Initial", "setting": "[4]; before treatment", "result": "16.0 ± 0.7", "unit": "g"}, {"measurement": "Tumor volume Initial", "setting": "[4]; before treatment", "result": "140.2±13.3", "unit": "mm3"}]}
